Assay results from ChEMBL document CHEMBL1124846, “Synthesis, antiproliferative, and antiviral activity of certain 4-substituted and 4,5-disubstituted 7-[(1,3-dihydroxy-2-propoxy)methyl]pyrrolo[2,3-d]pyrimidines” (J Med Chem, 1990).

Tests used:
[1] = system: Human alphaherpesvirus 1; experiment: Inhibition of herpes simplex virus (HSV-1) in plaque reduction assay; assay type: functional, organism-based
Procedure, shortened: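 HSV-1 S-148 strain plaque reduction in BSC-1 monkey kidney monolayers, with about 100 PFU inoculum and compound dissolved in the overlay medium. IC50 came from linear regression of percent inhibition against log concentration, with a positive control in each set.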

[2] = Inhibition of herpes simplex virus type 1(HSV-1) in human foreskin fibroblasts cell lines was determined by plaque assay; assay type: functional, cell-based; details: Fibroblast
Procedure, shortened: (§1)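 Plaque reduction used MCMV Smith in primary mouse embryo fibroblasts, HCMV AD169 in low-passage HFF, and HSV-1 E-377 and HSV-2 MS in MEF, rabbit kidney or HFF. IC50 was determined against untreated controls; two or more experiments.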

[3] = organism: Homo sapiens; experiment: Inhibition of AD169 strain human cytomegalo virus (HCMV) in human foreskin fibroblasts cell lines was determined by plaque assay; assay type: functional, organism-based; details: Fibroblast; procedure, shortened: as §1
[4] = system: Human betaherpesvirus 5; experiment: Inhibition of human cytomegalovirus (HCMV) in plaque reduction assay; assay type: functional, organism-based
Procedure, shortened: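 HCMV Towne strain (plaque-purified P0) plaque reduction in HFF monolayers in MEM(E) with 10% FBS. Inoculum held about 50 PFU, with compound dissolved in the overlay medium. IC50 came from linear regression of percent inhibition against log concentration, with ganciclovir or acyclovir positive controls in every set; two to five experiments.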

[5] = Compound was evaluated for cytotoxic activity against HFF cells; assay type: functional, cell-based; details: Homo sapiens
Procedure, shortened: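 Visual cytotoxicity in uninfected areas of plaque-reduction cultures. HFF cells grown in MEM(E) + 10% FBS for HCMV (Towne) assays; BSC-1 cells for HSV-1 (S-148) assays. Drug in overlay medium. Cytopathology scored 0 to 4+ at 35- and 60-fold magnification on the staining day.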

[6] = system: L1210; experiment: In vitro inhibition of L1210 cell growth.; assay type: functional, Mus musculus; design: concentration or dose not given beside the values
Procedure, shortened: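 Murine L1210 leukemia cells in static suspension culture in Fischer's medium with compound for 4 days. Growth rate is the ratio of control to treated population doubling time; where the rate changed, the final rate was used. IC50 is the concentration giving 50% of control growth rate; single-concentration value at 100 μM.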

[7] = system: Mus musculus; experiment: Compound was evaluated for percent mortality of mice inoculated with murine cytomegalovirus at a concentration of 50 mg/kg at 48 h; assay type: ADME, organism-based; design: dose 50 mg/kg; details: in vivo
Procedure, shortened: (§2)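 Three-week-old female Swiss Webster mice infected ip with 2×10^5 PFU MCMV Smith strain; groups of 15 given drug ip twice daily for 5 days, starting 6, 24 or 48 h after inoculation. Toxicity controls received drug without virus. Mortality followed daily for 21 days; final mortality compared with placebo by Fisher Exact Test.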

[8] = system: Mus musculus; experiment: Compound was evaluated for percent mortality of mice inoculated with murine cytomegalovirus at a concentration of 5.6 mg/kg at 48 h; assay type: ADME, organism-based; design: dose 5.6 mg/kg; details: in vivo; procedure, shortened: as §2
[9] = system: Mus musculus; experiment: Compound was evaluated for percent mortality of mice inoculated with murine cytomegalovirus at a concentration of 50 mg/kg at 24 h; assay type: ADME, organism-based; design: dose 50 mg/kg; details: in vivo; procedure, shortened: as §2
[10] = system: Mus musculus; experiment: Compound was evaluated for percent mortality of mice inoculated with murine cytomegalovirus at a concentration of 1.9 mg/kg at 24 h; assay type: organism-based; design: dose 1.9 mg/kg; details: in vivo
Procedure, shortened: (§3)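 Three-week-old female Swiss Webster mice inoculated ip with 2×10^5 PFU MCMV Smith strain. Groups of 15 dosed ip twice daily for 5 days, starting 6, 24 or 48 h post-inoculation. Held 21 days with daily mortality checks. Final mortality and mean day of death (dying animals) computed. Mortality versus placebo by Fisher Exact Test, MDD by Mann–Whitney U-rank test.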

[11] = Compound was evaluated for percent mortality of mice inoculated with murine cytomegalovirus at a concentration of 1.9 mg/kg; drug toxicity control; assay type: organism-based; design: dose 1.9 mg/kg; details: mouse, in vivo
Procedure, shortened: (§4)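 Drug toxicity control: uninfected three-week-old female Swiss Webster mice, groups of 15, dosed ip twice daily for 5 days. Held 21 days with daily mortality checks. Final mortality and mean day of death for animals that died were calculated.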

[12] = system: Mus musculus; experiment: Compound was evaluated for percent mortality of mice inoculated with murine cytomegalovirus at a concentration of 16.7 mg/kg at 24 h; assay type: organism-based; design: dose 16.7 mg/kg; details: in vivo; procedure, shortened: as §3
[13] = system: Mus musculus; experiment: Compound was evaluated for percent mortality of mice inoculated with murine cytomegalovirus at a concentration of 16.7 mg/kg at 48 h; assay type: organism-based; design: dose 16.7 mg/kg; details: in vivo; procedure, shortened: as §3
[14] = system: Mus musculus; experiment: Compound was evaluated for percent mortality of mice inoculated with murine cytomegalovirus at a concentration of 16.7 mg/kg at 6 h; assay type: organism-based; design: dose 16.7 mg/kg; details: in vivo; procedure, shortened: as §3
[15] = system: Mus musculus; experiment: Compound was evaluated for percent mortality of mice inoculated with murine cytomegalovirus at a concentration of 5.6 mg/kg at 24 h; assay type: ADME, organism-based; design: dose 5.6 mg/kg; details: in vivo; procedure, shortened: as §2
[16] = Cytotoxicity of human simplex virus type 1 in monkey kidney cells; assay type: functional, cell-based; details: Cercopithecidae
Procedure, shortened: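 Visual cytotoxicity was scored in uninfected cells of the same host monolayers used for the plaque assays, on a 0 to 4+ scale at 35- and 60-fold magnification, at the time plaques were counted.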

[17] = system: Mus musculus; experiment: Compound was evaluated for 15 mice treated ip twice daily for 5 days at a dose of 1.9 mg/kg followed (MCMV) virus inoculation; assay type: functional; details: route intraperitoneal
[18] = system: Mus musculus; experiment: Compound was evaluated for 15 mice treated ip twice daily for 5 days at a dose of 16.7 mg/kg at 6 hr followed (MCMV) virus inoculation; assay type: functional; details: route intraperitoneal; procedure, shortened: as §3
[19] = system: Mus musculus; experiment: Compound was evaluated for 15 mice treated ip twice daily for 5 days at a dose of 5.6 mg/kg at 24 hr followed (MCMV) virus inoculation; assay type: functional; details: route intraperitoneal; procedure, shortened: as §3
[20] = system: Mus musculus; experiment: Compound was evaluated for 15 mice treated ip twice daily for 5 days at a dose of 5.6 mg/kg at 6 hr followed (MCMV) virus inoculation; assay type: functional; details: route intraperitoneal; procedure, shortened: as §3
[21] = system: Mus musculus; experiment: Compound was evaluated for 15 mice treated ip twice daily for 5 days at a dose of 5.6 mg/kg followed (MCMV) virus inoculation; assay type: functional; details: route intraperitoneal
[22] = system: Mus musculus; experiment: Compound was evaluated for 15 mice treated ip twice daily for 5 days at a dose of 50 mg/kg at 24 h followed (MCMV) virus inoculation; assay type: functional; details: route intraperitoneal; procedure, shortened: as §3
[23] = system: Mus musculus; experiment: Compound was evaluated for 15 mice treated ip twice daily for 5 days at a dose of 50 mg/kg followed (MCMV) virus inoculation; assay type: functional; details: route intraperitoneal
[24] = system: Mus musculus; experiment: Compound was evaluated for mean day of death at 1.9 mg/kg at 24 h; assay type: functional; procedure, shortened: as §3
[25] = system: Mus musculus; experiment: Compound was evaluated for mean day of death at 1.9 mg/kg at 48 h; assay type: functional; procedure, shortened: as §3
[26] = system: Mus musculus; experiment: Compound was evaluated for mean day of death at 16.7 mg/kg at 24 h; assay type: functional; procedure, shortened: as §3
[27] = system: Mus musculus; experiment: Compound was evaluated for mean day of death at 16.7 mg/kg at 6 h; assay type: functional; procedure, shortened: as §3
[28] = system: Mus musculus; experiment: Compound was evaluated for mean day of death at 16.7 mg/kg; drug toxicity control; assay type: functional; procedure, shortened: as §4
[29] = system: Mus musculus; experiment: Compound was evaluated for mean day of death at 5.6 mg/kg at 24 h; assay type: functional; procedure, shortened: as §3
[30] = system: Mus musculus; experiment: Compound was evaluated for mean day of death at 50 mg/kg at 24 h; assay type: functional; procedure, shortened: as §3
[31] = system: Mus musculus; experiment: Compound was evaluated for mean day of death at 50 mg/kg at 6 h; assay type: functional; procedure, shortened: as §3
[32] = organism: Mus musculus; experiment: Inhibition of herpes simplex virus […](HSV-2) in mouse embryo fibroblasts cell lines was determined by plaque assay; assay type: functional, organism-based; details: Fibroblast; procedure, shortened: as §1
[33] = organism: Mus musculus; experiment: Inhibition of murine cytomegalo virus in mouse embryo fibroblasts cell lines was determined by plaque assay; assay type: functional, organism-based; details: Fibroblast; procedure, shortened: as §1
[34] = organism: Mus musculus; experiment: Cytotoxicity of human simplex virus type 1 in mouse embryo fibroblasts cells; details: Fibroblast
[35] = Inhibition of herpes simplex virus type 1(HSV-1) in mouse embryo fibroblasts cell lines was determined by plaque assay; details: Fibroblast

Nc1ncnc2c1c(Br)cn2COC(CO)CO
IC50 [1]: 2000 nM | IC50 [2]: 200 nM | IC50 [3]: 600 nM | IC50 [4]: 1900 nM | IC50 ([4]; Human betaherpesvirus 5): 1600 nM | IC50 [5]: > 100000 nM | Activity [6]: 0% | Mortality [7]: 87% | Mortality [8]: 40% | Mortality [9]: 93% | Mortality [10]: 60% | Mortality [11]: 0% | Mortality [12]: 80% | Mortality [13]: 87% | Mortality [14]: 60% | Mortality [15]: 20% | IC50 [16]: > 100000 nM | Activity [17]: 0 | Activity [18]: 9 | Activity [19]: 3 | Activity [20]: 1 | Activity [21]: 0 | Activity [22]: 14 | Activity [23]: 0 | MDD [24]: 4.8 | MDD [25]: 4.8 | MDD [26]: 7.1 | MDD [27]: 8.7 | MDD [28]: 5 | MDD [29]: 6.3 | MDD [30]: 8.8 | MDD [31]: 10.8 | IC50 [32]: 1900 nM | IC50 [33]: 30 nM | IC50 [34]: > 158000 nM | IC50 [35]: 1900 nM
